In ChEMBL document CHEMBL2157987, “Benzimidazole bearing oxadiazole and triazolo-thiadiazoles nucleus: design and synthesis as anticancer agents” (2012):

Legend:
Assay type in all cases: functional
[1] = test system: HOP-62; test: Cytotoxicity against human HOP62 cells after 48 hrs by SRB assay; details: HOP-62, 48 h
Outline: (§1)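 Five-dose NCI-60 panel screen: cells grown in RPMI 1640 with 5% FBS and 2 mM L-glutamine, preincubated 24 h at 37 °C, 5% CO2. Five 10-fold dilutions, 0.01–100 µM, applied for 48 h. Fixed with cold TCA (10% final), stained with 0.4% SRB, absorbance read at 515 nm. GI50, TGI and LC50 were taken from log concentration versus % growth curves using time-zero plates.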

[2] = test system: HCT-116; test: Cytotoxicity against human HCT116 cells after 48 hrs by SRB assay; details: HCT-116, 48 h; outline: as §1
[3] = test system: SNB-19; test: Cytotoxicity against human SNB19 cells after 48 hrs by SRB assay; details: SNB-19, 48 h
Outline: (§2)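 Cells were grown in RPMI 1640 with 5% FBS and 2 mM L-glutamine, then held 24 h at 37 °C and 5% CO2 before dosing. TCA-fixed time-zero plates were kept. Compound was dissolved in DMSO and given at five 10-fold dilutions for 48 h. Cells were fixed with cold TCA (10% final), stained with 0.4% SRB and read at 515 nm. GI50, TGI and LC50 came from Ti/Tz/control growth formulas.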

[4] = test system: Hs-578T; test: Cytotoxicity against human Hs578T cells after 48 hrs by SRB assay; outline: as §1
[5] = test system: HCT-15; test: Cytotoxicity against human HCT15 cells after 48 hrs by SRB assay; details: HCT-15, 48 h; outline: as §1
[6] = test system: SF-268; test: Cytotoxicity against human SF268 cells after 48 hrs by SRB assay; details: SF-268, 48 h; outline: as §1
[7] = test system: DU-145; test: Cytotoxicity against human DU145 cells after 48 hrs by SRB assay; details: DU-145, 48 h; outline: as §1
[8] = test system: NCI-H226; test: Cytotoxicity against human NCI-H226 cells after 48 hrs by SRB assay; details: NCI-H226, 48 h; outline: as §1
[9] = test system: HOP-92; test: Cytotoxicity against human HOP92 cells after 48 hrs by SRB assay; details: HOP-92, 48 h; outline: as §1
[10] = test system: RXF 393; test: Cytotoxicity against human RXF393 cells after 48 hrs by SRB assay; details: RXF 393, 48 h; outline: as §1
[11] = test system: MDA-MB-468; test: Cytotoxicity against human MDA-MB-468 cells after 48 hrs by SRB assay; details: MDA-MB-468, 48 h; outline: as §1
[12] = test system: BT-549; test: Cytotoxicity against human BT549 cells after 48 hrs by SRB assay; details: BT-549, 48 h; outline: as §1
[13] = test system: LOX IMVI; test: Cytotoxicity against human LOXIMVI cells after 48 hrs by SRB assay; outline: as §1
[14] = test system: NCI-H522; test: Cytotoxicity against human NCI-H522 cells after 48 hrs by SRB assay; details: NCI-H522, 48 h; outline: as §1
[15] = test system: SR; test: Cytotoxicity against human SR cells after 48 hrs by SRB assay; outline: as §2
[16] = test system: ACHN; test: Cytotoxicity against human ACHN cells after 48 hrs by SRB assay; outline: as §1
[17] = test system: IGROV-1; test: Cytotoxicity against human IGROV1 cells after 48 hrs by SRB assay; details: IGROV-1, 48 h; outline: as §1
[18] = test system: PC-3; test: Cytotoxicity against human PC3 cells after 48 hrs by SRB assay; details: PC-3, 48 h; outline: as §1
[19] = test system: EKVX; test: Cytotoxicity against human EKVX cells after 48 hrs by SRB assay; outline: as §1
[20] = test system: SF-295; test: Cytotoxicity against human SF295 cells after 48 hrs by SRB assay; details: SF-295, 48 h; outline: as §1
[21] = read-out: LC50 (the source's name)
[22] = read-out: pLC50 (the source's name) (converted)

## Nc1cc(Br)c(-c2nnc(CCC(=O)c3nc4ccccc4[nH]3)o2)c(Br)c1
[1]
  GI50: 23.4 µM
[1]; [21]
  CC50: > 100 µM
[1]; read-out: TGI
  TGI: > 100 µM
[1]; [22]
  CC50: > 100 µM
[1]; read-out: pTGI
  TGI: > 100 µM
[2]
  GI50: 8.32 µM
[2]; [21]
  CC50: > 100 µM
[2]; read-out: TGI
  TGI: > 100 µM
[2]; [22]
  CC50: > 100 µM
[2]; read-out: pTGI
  TGI: > 100 µM
[3]
  GI50: 20 µM
[3]; [21]
  CC50: > 100 µM
[3]; read-out: TGI
  TGI: > 100 µM
[3]; [22]
  CC50: > 100 µM
[3]; read-out: pTGI
  TGI: > 100 µM
[4]
  GI50: 3.72 µM
[4]; [21]
  CC50: > 100 µM
[4]; read-out: TGI
  TGI: 31.7 µM
[4]; [22]
  CC50: > 100 µM
[4]; read-out: pTGI (converted)
  TGI: 31.6 µM
[5]
  GI50: > 100 µM
[5]; [21]
  CC50: > 100 µM
[5]; read-out: TGI
  TGI: > 100 µM
[5]; [22]
  CC50: > 100 µM
[5]; read-out: pTGI
  TGI: > 100 µM
[6]
  GI50: 5.13 µM
[6]; [21]
  CC50: > 100 µM
[6]; read-out: TGI
  TGI: 81.6 µM
[6]; [22]
  CC50: > 100 µM
[6]; read-out: pTGI (converted)
  TGI: 81.3 µM
[7]
  GI50: 5.37 µM
[7]; read-out: LC50
  LC50 (50% lethal concentration): > 100 µM
[7]; read-out: TGI
  TGI: 53.5 µM
[7]; read-out: pLC50 (converted)
  LC50 (50% lethal concentration): > 100 µM
[7]; read-out: pTGI (converted)
  TGI: 53.7 µM
[8]
  GI50: 22.4 µM
[8]; [21]
  CC50: > 100 µM
[8]; read-out: TGI
  TGI: > 100 µM
[8]; [22]
  CC50: > 100 µM
[8]; read-out: pTGI
  TGI: > 100 µM
[9]
  GI50: 0.501 µM
[9]; [21]
  CC50: > 100 µM
[9]; read-out: TGI
  TGI: 19.9 µM
[9]; [22]
  CC50: > 100 µM
[9]; read-out: pTGI (converted)
  TGI: 20 µM
[10]
  GI50: 12.9 µM
[10]; [21]
  CC50: > 100 µM
[10]; read-out: TGI
  TGI: 58.6 µM
[10]; [22]
  CC50: > 100 µM
[10]; read-out: pTGI (converted)
  TGI: 58.9 µM
[11]
  GI50: 1.95 µM
[11]; read-out: LC50
  LC50: > 100 µM
[11]; read-out: TGI
  TGI: 6.97 µM
[11]; read-out: pLC50 (converted)
  LC50: > 100 µM
[11]; read-out: pTGI (converted)
  TGI: 6.92 µM
[12]
  GI50: 6.76 µM
[12]; [21]
  CC50: > 100 µM
[12]; read-out: TGI
  TGI: > 100 µM
[12]; [22]
  CC50: > 100 µM
[12]; read-out: pTGI
  TGI: > 100 µM
[13]
  GI50: 3.24 µM
[13]; [21]
  CC50: > 100 µM
[13]; read-out: TGI
  TGI: 46.4 µM
[13]; [22]
  CC50: > 100 µM
[13]; read-out: pTGI (converted)
  TGI: 46.8 µM
[14]
  GI50: 2.88 µM
[14]; [21]
  CC50: > 100 µM
[14]; read-out: TGI
  TGI: 16.9 µM
[14]; [22]
  CC50: > 100 µM
[14]; read-out: pTGI (converted)
  TGI: 17 µM
[15]
  GI50: 4.17 µM
[15]; [21]
  CC50: > 100 µM
[15]; read-out: TGI
  TGI: > 100 µM
[15]; [22]
  CC50: > 100 µM
[15]; read-out: pTGI
  TGI: > 100 µM
[16]
  GI50: 47.9 µM
[16]; read-out: LC50
  LC50: > 100 µM
[16]; read-out: TGI
  TGI: > 100 µM
[16]; read-out: pLC50 (converted)
  LC50: > 100 µM
[16]; read-out: pTGI
  TGI: > 100 µM
[17]
  GI50: 5.89 µM
[17]; read-out: LC50
  LC50: > 100 µM
[17]; read-out: TGI
  TGI: 62.7 µM
[17]; read-out: pLC50 (converted)
  LC50: > 100 µM
[17]; read-out: pTGI (converted)
  TGI: 63.1 µM
[18]
  GI50: 3.09 µM
[18]; read-out: LC50
  LC50 (concentration killing 50% of cells): > 100 µM
[18]; read-out: TGI
  TGI: > 100 µM
[18]; read-out: pLC50 (converted)
  LC50 (concentration killing 50% of cells): > 100 µM
[18]; read-out: pTGI
  TGI: > 100 µM
[19]
  GI50: 22.9 µM
[19]; [21]
  CC50: > 100 µM
[19]; read-out: TGI
  TGI: > 100 µM
[19]; [22]
  CC50: > 100 µM
[19]; read-out: pTGI
  TGI: > 100 µM
[20]
  GI50: 9.77 µM
[20]; [21]
  CC50: > 100 µM
[20]; read-out: TGI
  TGI: 35.6 µM
[20]; [22]
  CC50: > 100 µM
[20]; read-out: pTGI (converted)
  TGI: 35.5 µM
